Results: publication PMC4029506 (Bioorganic & medicinal chemistry, 2014)
One block for each compound: values may come before it.

Key:
[1] = previously observed; cited from earlier work
[2] = test system: cannabinoid CB1 receptor; conditions: cited from earlier work
[3] = test system: cannabinoid CB2 receptor; conditions: cited from earlier work
[4] = test system: vanilloid receptors; conditions: cited from earlier work
[5] = test system: human ether-a-go-go related gene (hERG); conditions: cited from earlier work
[6] = test system: P450 3A4; conditions: cited from earlier work
[7] = test system: P450 2C9; conditions: cited from earlier work
[8] = test system: P450 2D6; conditions: cited from earlier work
[9] = test system: FAAH; conditions: cited from earlier work
[10] = Hemiketal / hydrate; type: physicochemical; conditions: for hydrate (gem diol) formation at 24 h: 7% D2O–DMSO-d6, 24 h; for hydrate (gem diol) formation initially: 7% D2O–DMSO-d6, initially; for hemiketal formation: in CD3OD
[11] = target: T1, purified recombinant rat FAAH (rFAAH) (Rattus norvegicus, UniProt P97612); assay: FAAH enzyme inhibition assay; type: biochemical; conditions: for fold loss in activity / fold less potent than 3 against FAAH: relative to 3
T1 sequence (P97612 30-579 limits assumed): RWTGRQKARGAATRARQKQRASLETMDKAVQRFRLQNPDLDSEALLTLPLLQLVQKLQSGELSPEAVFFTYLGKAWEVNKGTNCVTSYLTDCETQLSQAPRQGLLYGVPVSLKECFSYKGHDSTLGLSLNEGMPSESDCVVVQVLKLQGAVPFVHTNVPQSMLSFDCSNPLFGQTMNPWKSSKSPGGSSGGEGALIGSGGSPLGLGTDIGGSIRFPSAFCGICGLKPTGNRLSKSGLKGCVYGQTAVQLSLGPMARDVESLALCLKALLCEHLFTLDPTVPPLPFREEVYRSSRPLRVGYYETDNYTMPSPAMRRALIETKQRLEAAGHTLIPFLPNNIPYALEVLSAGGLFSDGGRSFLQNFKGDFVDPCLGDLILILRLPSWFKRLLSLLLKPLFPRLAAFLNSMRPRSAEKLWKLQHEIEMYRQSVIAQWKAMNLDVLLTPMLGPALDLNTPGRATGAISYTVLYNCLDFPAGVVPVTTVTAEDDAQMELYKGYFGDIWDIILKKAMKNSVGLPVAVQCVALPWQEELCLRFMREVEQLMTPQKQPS

[12] = Epimerization in assay buffer without enzyme, monitored by chiral HPLC; type: physicochemical; conditions: assay buffer pH 9.1, without enzyme, 30 min
In short: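 Test compound dissolved in DMSO and added to assay buffer (pH 9.1) with no enzyme. Enantiopurity was followed by chiral HPLC over a 30 min exposure. Loss of enantiomeric excess is reported as percent change.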

[13] = Racemization after dissolution in a variety of solvents; type: physicochemical; conditions: 5% Et3N in EtOAc
[14] = test system: serine hydrolases in the mouse brain proteome including KIAA1363, MAGL, and ABHD6; assay: Activity-based protein profile; type: biochemical; conditions: both enantiomers; mouse brain proteome 1 mg/mL, FP-rhodamine 100 nM, 10 nM to 100 μM

Compound: O=C(CCCCCCc1ccccc1)c1ncc(-c2ccccn2)o1 [compound 2]
- hydrated (gem diol) state in solution [1]: do not adopt a hydrated (gem diol) state
- binding to CB1 [2]: does not bind
- binding to CB2 [3]: does not bind
- binding to vanilloid receptors [4]: does not bind
- inhibition of hERG [5]: does not inhibit
- inhibition of P450 3A4 [6]: does not inhibit
- inhibition of P450 2C9 [7]: does not inhibit
- inhibition of P450 2D6 [8]: does not inhibit
- antinociception in FAAH knockout mice ([9]; FAAH knockout mice): No antinociception
- in vivo activity [9]: antinociceptive and anti-inflammatory activity
- levels of anandamide in vivo [9]: increases

- hydrate (gem diol) or hemiketal formation ([10]; CD3OD and 7% D2O–DMSO-d6): no detectable
Compound: O=C(c1ncc(-c2ccccn2)o1)[C@H]1CCc2cc(Oc3ccccc3)ccc2C1 [compound 3, reference compound]

- fold loss in activity / fold less potent than 3 against FAAH [11]: 8 fold
- fold reduction in activity upon introduction of the C5-pyridine substituent (14 vs 16) ([11]; relative to 16): 2 fold
- total change in ee (loss of enantiopurity) [12]: −4.4%
- racemization within the first hour [13]: significant racemization
- time to complete epimerization ([13]; continued exposure): ≤ 48 h
- hydrate (gem diol) formation at 24 h [10]: 25%
- hydrate (gem diol) formation initially [10]: no gem diol detected
- hemiketal formation [10]: 34%
Compound: O=C(c1ncc(-c2ccccn2)o1)C1CCc2cc(Oc3ccccc3)ccc2O1 (stereo not drawn) [compound 14]
- selectivity for FAAH over all other serine hydrolases [14]: > 200 fold

- hydrate (gem diol) formation at 24 h [10]: 27%
- hydrate (gem diol) formation initially [10]: no gem diol detected
- hemiketal formation [10]: 45%
Compound: COC(=O)c1cccc(-c2cnc(C(=O)C3CCc4cc(Oc5ccccc5)ccc4O3)o2)n1 (stereo not drawn) [compound 15]

- total change in ee (loss of enantiopurity) [12]: −6.8%
- hydrate (gem diol) formation at 24 h [10]: 13%
- hydrate (gem diol) formation initially [10]: no gem diol detected
- hemiketal formation [10]: 38%
Compound: O=C(c1ncco1)C1CCc2cc(Oc3ccccc3)ccc2O1 (stereo not drawn) [compound 16]

- potency relative to the unsubstituted parent oxazoles ([11]; installation of the pyridine substituent at C5): roughly equipotent
- fold less active than either 2 or 3 ([11]; relative to 2 or 3): 4 fold
- fold loss in activity / fold less potent than 3 against FAAH [11]: 2- to 4 fold
- total change in ee (loss of enantiopurity) [12]: −4.8%
Compound: O=C(c1ncc(-c2ccccn2)o1)C1COc2cc(OCc3ccccc3)ccc2C1 (stereo not drawn) [compound 46]

- fold loss in activity / fold less potent than 3 against FAAH [11]: 2- to 4 fold
- total change in ee (loss of enantiopurity) [12]: −1.7%
Compound: O=C(c1ncc(-c2ccccn2)o1)C1COc2cc(Oc3ccccc3)ccc2C1 (stereo not drawn) [compound 47]
- selectivity for FAAH over all other serine hydrolases [14]: > 200 fold

- fold difference in potency between the two enantiomers ([11]; FAAH inhibition): 1.6 fold
Compound: O=C(c1ncc(I)o1)C1COc2cc(Oc3ccccc3)ccc2C1 (stereo not drawn) [compound 54]
